Experiments:
[1] = Selectivity index was defined as the ratio of CC50 to EC50; assay type: functional
Summary of the method: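 The ratio is CC50/EC50. Both come from MT-4 cells at 5 × 10^5 cells/mL, mixed 1:1 with compound dilutions for 5 days, with viable cells counted by trypan blue. EC50 used cells infected with HIV-1 (IIIB) at 100 CCID50 per mL. CC50 used mock-infected cells. […] Values are means of three to five experiments.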

MT4 [2] = assay: Cytotoxic concentration required to reduce MT-4 cell viability by 50%; assay type: functional; details: Homo sapiens
Summary of the method: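 MT-4 cells (HTLV-1-transformed human T-lymphocytes) at 5 × 10^5 cells/mL were mock-infected and mixed 1:1 with serial dilutions of compound. After 5 days, viable cells were counted by trypan blue exclusion in a blood-cell-counting chamber. CC50 is the concentration reducing viable cell number by 50%. Values are means of at least three to five independent experiments.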

MT4 [3] = assay: Concentration required to inhibit HIV-1 induced cytopathicity in MT-4 cells by 50%; assay type: functional, cell-based; details: Homo sapiens
Summary of the method: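 HIV-1 IIIB-infected human MT-4 cells (HTLV-1-transformed), 5 x 10^5 cells/mL, infected at 100 CCID50 per mL of cell suspension, then mixed with compound dilutions. After 5 days, viable cells were counted by trypan blue staining in a blood-cell-counting chamber. EC50 is the concentration […]. Values are means of at least three to five independent experiments.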

| Compound | Selectivity index [1] | CC50 (MT4 [2]) [µM] | EC50 (MT4 [3]) [µM] |
| --- | --- | --- | --- |
| Cc1ccnc2c1NC(=O)c1cccnc1N2C1CC1 [NEVIRAPINE] | > 625 | > 80 | 0.128 |
| CC(C)(C)[Si](C)(C)OC[C@H]1O[C@@H](n2ccc(=O)[nH]c2=O)[C@H](O[Si](C)(C)C(C)(C)C)C12OS(=O)(=O)C=C2N (some centres undefined) | 73 | 15 | 0.206 |
| CC(C)(C)[Si](C)(C)OC[C@H]1O[C@@H](n2ccc(N)nc2=O)[C@H](O[Si](C)(C)C(C)(C)C)[C@]12OS(=O)(=O)C=C2N | > 360 | > 360 | 1 |
| Cc1cn([C@@H]2O[C@H](CO[Si](C)(C)C(C)(C)C)C3(OS(=O)(=O)C=C3N)[C@H]2O[Si](C)(C)C(C)(C)C)c(=O)[nH]c1=O (some centres undefined) | – | 14 | 0.06 |
| Cc1cn([C@@H]2O[C@H](CO[Si](C)(C)C(C)(C)C)[C@@]3(OS(=O)(=O)C=C3N)[C@H]2O[Si](C)(C)C(C)(C)C)c(=O)nc1N | 246 | 31 | 0.127 |
| C=CCn1c(=O)c(C)cn([C@@H]2O[C@H](CO[Si](C)(C)C(C)(C)C)[C@@]3(OS(=O)(=O)C=C3N)[C@H]2O[Si](C)(C)C(C)(C)C)c1=O | > 1420 | – | 0.233 |
| CCn1c(=O)c(C)cn([C@@H]2O[C@H](CO[Si](C)(C)C(C)(C)C)[C@@]3(OS(=O)(=O)C=C3N)[C@H]2O[Si](C)(C)C(C)(C)C)c1=O | 1000 | 123 | 0.123 |
| Cc1cn([C@@H]2O[C@H](COC(=O)c3ccccc3)[C@@]3(OS(=O)(=O)C=C3N)[C@H]2O[Si](C)(C)C(C)(C)C)c(=O)[nH]c1=O | < 2.5 | 36 | > 15 |
| Cc1cn([C@@H]2O[C@H](CO[Si](C)(C)C(C)(C)C)[C@@]3(OS(=O)(=O)C=C3N)[C@H]2O[Si](C)(C)C(C)(C)C)c(=O)n(C)c1=O | 4090 | 240 | 0.059 |
| CC(=O)O[C@H]1[C@H](n2cc(C)c(=O)[nH]c2=O)O[C@H](COC(=O)c2ccccc2)[C@@]12OS(=O)(=O)C=C2N | – | > 200 | > 200 |
| Cc1cn([C@@H]2O[C@H](CO)[C@@]3(OS(=O)(=O)C=C3N)[C@H]2O[Si](C)(C)C(C)(C)C)c(=O)[nH]c1=O | < 2.5 | 229 | > 80 |
| CC(C)=CCn1c(=O)c(C)cn([C@@H]2O[C@H](CO[Si](C)(C)C(C)(C)C)[C@@]3(OS(=O)(=O)C=C3N)[C@H]2O[Si](C)(C)C(C)(C)C)c1=O | 183 | 69 | 0.377 |
| CC(C)=CCN1Cc2cccc3[nH]c(=S)n(c23)C[C@@H]1C | > 1050 | > 80 | 0.076 |
| C=CCn1c(=O)ccn([C@@H]2O[C@H](CO[Si](C)(C)C(C)(C)C)[C@@]3(OS(=O)(=O)C=C3N)[C@H]2O[Si](C)(C)C(C)(C)C)c1=O | 15 | 8.9 | 0.615 |
